# Measurements taken from ChEMBL document CHEMBL4311983, “Development of chalcone-O-alkylamine derivatives as multifunctional agents against Alzheimer's disease” (Eur J Med Chem, 2019).
# Key:
# [1] = biological target: T1, Amine oxidase [flavin-containing] B (Homo sapiens, UniProt P27338); assay: Inhibition of MAO-B (unknown origin) relative to control
# T1 sequence (P27338 whole entry): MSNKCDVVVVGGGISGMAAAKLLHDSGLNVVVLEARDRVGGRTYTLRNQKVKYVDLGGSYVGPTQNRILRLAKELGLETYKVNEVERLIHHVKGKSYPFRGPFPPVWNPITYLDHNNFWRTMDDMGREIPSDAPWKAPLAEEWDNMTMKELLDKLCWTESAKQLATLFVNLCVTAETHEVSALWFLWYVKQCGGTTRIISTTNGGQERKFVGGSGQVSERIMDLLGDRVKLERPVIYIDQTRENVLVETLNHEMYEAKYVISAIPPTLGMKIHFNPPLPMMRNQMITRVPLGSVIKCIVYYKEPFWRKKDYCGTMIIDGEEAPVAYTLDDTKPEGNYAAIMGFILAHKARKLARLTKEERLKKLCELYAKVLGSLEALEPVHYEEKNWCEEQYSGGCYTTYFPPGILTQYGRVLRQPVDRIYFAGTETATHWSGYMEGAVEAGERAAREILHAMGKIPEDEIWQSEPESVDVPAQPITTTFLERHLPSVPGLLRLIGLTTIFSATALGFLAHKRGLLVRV
# [2] = Antioxidant activity assessed as AAPH scavenging activity by ORAC fluorescein assay; format: functional
# In short: (§1)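 ORAC-FL in 75 mM phosphate buffer pH 7.40; fluorescein 150 nM final plus test antioxidant; Trolox standard at 1-8 μM final; values as Trolox equivalents.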
# [3] = Disaggregation of Cu2+ induced preformed fibrils of amyloid beta (1 to 42) at 25 uM preincubated with Cu2+ for 24 hrs followed by compound addition and measured after 24 hrs by thioflavin-T based fluorescence assay relative to control
# In short: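 Aβ1-42 and Cu2+ (each 25 μM final) in 20 mM HEPES pH 6.6, 150 mM NaCl, preincubated 24 h at 37 °C; compound (25 μM final) added, another 24 h at 37 °C under film; 5 μM ThT in glycine-NaOH added; ex 446/em 490 nm; triplicate.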
# [4] = Inhibition of Cu2+-induced amyloid beta (1 to 42 residues) aggregation at 25 uM after 24 hrs by thioflavin T-based fluorescence assay relative to control
# In short: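 Aβ1-42 (25 μM final) with Cu2+ (25 μM final) in 20 mM HEPES pH 6.6, 150 NaCl, ± compound 25 μM final, 37 °C for 24 h; 5 μM ThT in 50 mM glycine-NaOH pH 8.50 added; ex 446/em 490 nm; triplicate.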
# [5] = biological target: T1, Amine oxidase [flavin-containing] B; assay: biochemical; format: cell-based
# [6] = Selectivity index, ratio of IC50 for equine BuChE to IC50 for electric eel AChE
# In short: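 Ratio of Ellman-assay IC50 values, BuChE over AChE. Enzymes were equine serum BuChE and electric eel AChE, each at 0.05 U/mL final in pH 8.0 phosphate buffer. Each IC50 is the mean of three independent experiments run in triplicate.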
# [7] = biological target: T2, Cholinesterase (Homo sapiens, UniProt P06276); assay: Inhibition of human BuChE using butyrylthiocholine iodide as substrate incubated for 15 mins by Ellman's method
# In short: (§2)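 Modified Ellman assay in phosphate buffer pH 8.0, with enzyme at 0.05 U/mL final: eel AChE, equine serum BuChE or human serum BuChE. Test compound was added at several concentrations, and blanks lacked enzyme.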
# [8] = biological target: T3, Amine oxidase [flavin-containing] A (Homo sapiens, UniProt P21397); assay: Inhibition of recombinant human MAO-A expressed in baculovirus infected BTI insect cells at 10 uM using kynuramine as substrate after 30 mins by fluorescence based assay relative to control; conditions: 0.5 h
# T3 sequence (P21397 whole entry): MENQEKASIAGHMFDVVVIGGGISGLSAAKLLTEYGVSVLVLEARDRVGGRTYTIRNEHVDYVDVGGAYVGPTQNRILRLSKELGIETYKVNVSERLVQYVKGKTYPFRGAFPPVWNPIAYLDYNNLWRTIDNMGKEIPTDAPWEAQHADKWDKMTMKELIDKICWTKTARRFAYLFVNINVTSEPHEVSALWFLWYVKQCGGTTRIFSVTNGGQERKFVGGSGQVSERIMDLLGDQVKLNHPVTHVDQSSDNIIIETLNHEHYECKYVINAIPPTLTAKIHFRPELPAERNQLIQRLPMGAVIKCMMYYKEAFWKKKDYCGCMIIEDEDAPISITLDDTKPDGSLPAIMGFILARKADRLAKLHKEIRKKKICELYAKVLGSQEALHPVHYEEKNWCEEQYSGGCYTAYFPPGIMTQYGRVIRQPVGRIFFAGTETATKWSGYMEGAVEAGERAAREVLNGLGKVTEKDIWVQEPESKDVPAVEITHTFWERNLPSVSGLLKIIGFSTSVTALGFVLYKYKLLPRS
# [9] = biological target: Acetylcholinesterase (Homo sapiens, UniProt P22303); assay: Inhibition of human AChE using acetylthiocholine iodide as substrate after 15 mins by Ellman's method
# [10] = biological target: T4, Acetylcholinesterase (Electrophorus electricus, UniProt O42275); format: single protein
# [11] = biological target: Cholinesterase (Equus caballus, UniProt P81908); assay: Inhibition of equine butyrylcholinesterase using butyrylthiocholine iodide as substrate incubated for 15 mins by Ellman's method; in short: as §2
# [12] = biological target: Amyloid-beta precursor protein (Homo sapiens) (UniProt P05067); assay: Inhibition of self-induced amyloid beta ( 1 to 42 residues) (unknown origin) aggregation relative to control; conditions: concentration not given here
# In short: (§3)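 HFIP-treated Aβ1-42, dried, redissolved in DMSO; 25 μM final peptide incubated with 25 μM compound in 50 mM phosphate buffer pH 7.40, 37 °C, 24 h; 5 μM ThT in 50 mM glycine-NaOH pH 8.0 added; fluorescence ex 446/em 490 nm.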
# [13] = biological target: T1, Amine oxidase [flavin-containing] B; assay: Inhibition of MAO-B (unknown origin)
# [14] = biological target: T4, Acetylcholinesterase; assay: Inhibition of Electric eel AChE; in short: as §2
# [15] = Antioxidant activity assessed as trolox equivalent of AAPH-induced radical scavenging activity preincubated for 15 mins followed by AAPH addition measured every minute for 120 mins by ORAC fluorescein assay; format: functional; in short: as §1
# [16] = biological target: Amyloid-beta precursor protein (Homo sapiens) (UniProt P05067); assay: Inhibition of HFIP-pretreated amyloid beta (1 to 42 residues) (unknown origin) self aggregation at 25 uM after 24 hrs by ThT-based fluorescence method relative to control; in short: as §3
# [17] = biological target: T2, Cholinesterase; assay: Inhibition of BuChE (unknown origin)
# T4 sequence (O42275 whole entry): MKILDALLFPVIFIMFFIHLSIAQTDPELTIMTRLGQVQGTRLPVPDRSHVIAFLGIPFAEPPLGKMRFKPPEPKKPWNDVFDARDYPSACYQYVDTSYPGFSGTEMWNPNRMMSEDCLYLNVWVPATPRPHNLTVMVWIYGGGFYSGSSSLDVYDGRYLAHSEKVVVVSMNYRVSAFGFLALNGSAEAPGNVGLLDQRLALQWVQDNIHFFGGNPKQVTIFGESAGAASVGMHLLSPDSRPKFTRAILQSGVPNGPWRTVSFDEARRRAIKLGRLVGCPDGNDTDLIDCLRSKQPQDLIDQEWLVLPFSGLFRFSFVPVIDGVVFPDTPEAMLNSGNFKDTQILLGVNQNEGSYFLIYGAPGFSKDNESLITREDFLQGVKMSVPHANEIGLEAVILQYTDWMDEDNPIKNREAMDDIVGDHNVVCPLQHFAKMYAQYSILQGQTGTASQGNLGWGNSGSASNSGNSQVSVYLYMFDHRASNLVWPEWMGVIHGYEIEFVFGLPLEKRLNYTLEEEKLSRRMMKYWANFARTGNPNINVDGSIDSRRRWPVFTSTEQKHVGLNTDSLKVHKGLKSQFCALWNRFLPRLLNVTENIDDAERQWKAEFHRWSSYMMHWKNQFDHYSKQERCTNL
# Cholinesterase (Equus caballus, UniProt P81908), sequence (P81908 whole entry, the tested form may be a part): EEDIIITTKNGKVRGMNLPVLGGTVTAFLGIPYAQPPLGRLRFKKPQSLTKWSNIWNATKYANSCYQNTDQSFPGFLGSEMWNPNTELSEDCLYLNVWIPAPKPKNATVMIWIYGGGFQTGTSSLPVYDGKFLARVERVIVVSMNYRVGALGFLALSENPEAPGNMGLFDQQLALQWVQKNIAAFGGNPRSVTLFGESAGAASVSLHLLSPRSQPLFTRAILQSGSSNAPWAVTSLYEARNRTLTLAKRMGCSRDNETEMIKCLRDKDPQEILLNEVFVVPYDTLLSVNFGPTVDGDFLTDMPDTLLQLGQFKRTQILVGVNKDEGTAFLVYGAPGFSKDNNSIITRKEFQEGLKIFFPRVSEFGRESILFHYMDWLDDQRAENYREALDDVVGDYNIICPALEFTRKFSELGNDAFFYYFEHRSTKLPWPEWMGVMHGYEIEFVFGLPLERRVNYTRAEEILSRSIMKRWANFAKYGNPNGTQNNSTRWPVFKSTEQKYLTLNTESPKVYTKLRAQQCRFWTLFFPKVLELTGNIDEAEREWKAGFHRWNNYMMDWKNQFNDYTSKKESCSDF
# Amyloid-beta precursor protein (Homo sapiens), sequence (P05067 whole entry, the tested form may be a part): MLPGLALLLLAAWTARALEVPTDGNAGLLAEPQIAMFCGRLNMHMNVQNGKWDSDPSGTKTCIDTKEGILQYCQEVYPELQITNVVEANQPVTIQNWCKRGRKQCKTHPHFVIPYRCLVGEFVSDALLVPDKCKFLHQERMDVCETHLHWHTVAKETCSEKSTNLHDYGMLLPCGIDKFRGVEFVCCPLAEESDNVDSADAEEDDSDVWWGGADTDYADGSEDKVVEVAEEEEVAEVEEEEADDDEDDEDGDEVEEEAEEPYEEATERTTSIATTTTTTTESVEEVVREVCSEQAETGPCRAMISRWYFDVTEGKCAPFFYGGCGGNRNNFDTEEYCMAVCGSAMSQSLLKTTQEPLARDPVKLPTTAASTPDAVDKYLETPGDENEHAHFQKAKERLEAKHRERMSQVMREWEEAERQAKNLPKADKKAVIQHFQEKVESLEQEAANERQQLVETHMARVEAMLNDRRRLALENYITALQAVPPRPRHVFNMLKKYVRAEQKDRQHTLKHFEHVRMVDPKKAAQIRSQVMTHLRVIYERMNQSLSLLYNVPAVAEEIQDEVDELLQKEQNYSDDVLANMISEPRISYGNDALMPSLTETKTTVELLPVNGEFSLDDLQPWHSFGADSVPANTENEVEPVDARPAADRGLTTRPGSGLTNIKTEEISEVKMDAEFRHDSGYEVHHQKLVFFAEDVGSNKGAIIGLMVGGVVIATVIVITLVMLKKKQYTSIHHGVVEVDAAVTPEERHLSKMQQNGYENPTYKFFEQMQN
# T2 sequence (P06276 whole entry): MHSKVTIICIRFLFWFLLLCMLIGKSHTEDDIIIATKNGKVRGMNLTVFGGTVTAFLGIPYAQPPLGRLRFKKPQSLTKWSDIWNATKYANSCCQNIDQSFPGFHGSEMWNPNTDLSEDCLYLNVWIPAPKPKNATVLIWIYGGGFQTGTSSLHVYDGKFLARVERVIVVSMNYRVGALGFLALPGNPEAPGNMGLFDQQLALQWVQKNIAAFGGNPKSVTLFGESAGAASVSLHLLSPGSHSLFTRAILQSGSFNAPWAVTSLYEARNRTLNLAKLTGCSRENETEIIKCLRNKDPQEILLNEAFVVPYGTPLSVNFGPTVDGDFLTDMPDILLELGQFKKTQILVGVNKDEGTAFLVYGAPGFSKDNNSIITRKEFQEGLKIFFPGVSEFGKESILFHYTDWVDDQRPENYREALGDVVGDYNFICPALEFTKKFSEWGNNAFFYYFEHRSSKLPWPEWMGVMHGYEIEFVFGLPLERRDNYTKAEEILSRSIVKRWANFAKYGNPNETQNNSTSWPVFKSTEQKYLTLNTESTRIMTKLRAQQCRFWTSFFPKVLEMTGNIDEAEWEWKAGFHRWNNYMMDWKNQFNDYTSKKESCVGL
# Acetylcholinesterase (Homo sapiens, UniProt P22303), sequence (P22303 whole entry): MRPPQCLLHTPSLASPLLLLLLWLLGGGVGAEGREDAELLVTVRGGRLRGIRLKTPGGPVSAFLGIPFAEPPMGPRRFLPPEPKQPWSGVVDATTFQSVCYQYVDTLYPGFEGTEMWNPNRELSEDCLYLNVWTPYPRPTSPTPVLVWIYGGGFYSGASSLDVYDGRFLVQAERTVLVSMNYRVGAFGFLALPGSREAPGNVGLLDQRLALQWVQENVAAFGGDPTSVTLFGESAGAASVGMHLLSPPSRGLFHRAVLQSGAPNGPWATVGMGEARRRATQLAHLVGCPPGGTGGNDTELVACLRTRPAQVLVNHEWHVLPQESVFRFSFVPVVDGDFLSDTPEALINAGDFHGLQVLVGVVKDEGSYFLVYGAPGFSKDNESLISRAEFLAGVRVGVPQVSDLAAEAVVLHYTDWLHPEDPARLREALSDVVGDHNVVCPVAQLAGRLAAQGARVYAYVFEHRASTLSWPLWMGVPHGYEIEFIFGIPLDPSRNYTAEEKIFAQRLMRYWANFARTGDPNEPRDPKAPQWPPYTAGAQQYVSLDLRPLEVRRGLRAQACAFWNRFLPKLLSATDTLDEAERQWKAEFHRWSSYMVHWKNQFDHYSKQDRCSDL
Structure (SMILES),IC50 [5] [µM],Ratio IC50 [6],inhibition at 10 µM [8] [%],IC50 [10] [µM],IC50 [11] [µM],further results
CCN(CC)c1ccc(/C=C/C(=O)c2cc(-c3ccc(C(C)C(=O)OC)cc3F)ccc2O)cc1 (stereo not drawn),,,,,,inhibition (INH) [1]: 75.5%; Activity [2]: 3.3 Trolox eq
COc1cc(/C=C/C(=O)CC(=O)/C=C/c2ccc(O)c(OC)c2)ccc1O,,,,,,Activity [3]: 56.5%; inhibition [4]: 76.5%
O=C(/C=C/c1ccccc1)c1ccc(OCCCCCCN2CCCC2)cc1O,12.7,2.9,9.5,4.2,12.3,IC50 [7]: 15.8 µM; IC50 [9]: 3.2 µM
CCN(CC)Cc1ccc(/C=C/C(=O)c2ccc(OC)c(OC)c2)cc1O,,,,,,inhibition [12]: 55%; IC50 [13]: 1.21 µM; IC50 [14]: 0.44 µM
O=C(/C=C/c1ccc(OCCCCCCN2CCCC2)cc1)c1ccccc1O,18.5,5.6,15.6,8.9,50.2,
CCN(CC)CCCCCCOc1ccc(/C=C/C(=O)c2ccc(OCCCCCCN(CC)CC)cc2O)cc1,1.6,1.1,8.7,3.7,4.2,Activity [15]: 1.1 Trolox eq; inhibition [16]: 63.7%; inhibition [4]: 84.2%
CCN(C)C(=O)Oc1cccc(/C=C/C(=O)c2ccccc2O)c1,,,,,,IC50 [17]: 3.1 µM
